Results of several laboratories.
Compare with care: the assays were run in different laboratories.
HTR5A: 5-hydroxytryptamine receptor 5A (HTR5A, Homo sapiens, UniProt P47898)
DRD4: D(4) dopamine receptor (DRD4, Homo sapiens, UniProt P21917)
PIK3CD: Phosphatidylinositol 4,5-bisphosphate 3-kinase catalytic subunit delta isoform (PIK3CD, Homo sapiens, UniProt O00329)
Kir1 channel protein: Kir1 channel protein (Aedes aegypti, UniProt L0EQS9)

| SMILES | target | assay | setting | endpoint | result |
| --- | --- | --- | --- | --- | --- |
| CC[C@@H]1C(=O)OC[C@@H]1Cc1cncn1C | Cytochrome P450 2E1 (CYP2E1, Homo sapiens, UniProt P05181) | enzyme activity, inhibitor | 10 min, pH 6.8 | Ki | 765 µM |
| Cc1cnc(-c2ccc(-c3ccc(NC(=O)Nc4c(F)cc(F)cc4F)cc3F)c3c2C(=O)NC3)[nH]1 | Mast/stem cell growth factor receptor Kit (KIT, Homo sapiens, UniProt P10721) | binding, competition with immobilised ligand |  | Kd | 0.0008 µM |
| COc1ccc(-c2nsc(NC(=O)[C@@H]3C[C@H]3C)c2C)cc1 | Metabotropic glutamate receptor 8 (GRM8, Homo sapiens, UniProt O00222) | calcium signal, agonist |  | EC50 | > 25 µM |
| CNc1nc2cc(OCCCCN3CCC(c4cccc(Cl)c4Cl)CC3)ccc2s1 | HTR5A | ligand displacement, radioligand |  | Ki | 0.81 µM |
| Oc1cccc(CCC2=NCCN2Cc2ccccc2)c1 | DRD4 | ligand displacement, radioligand |  | Ki | > 10 µM |
| CCC(=O)N1CCC(C(=O)N(C)CC(=O)N2CCN(c3nc(-c4cnc(N)nc4C(F)F)nc(N4CCOCC4)n3)CC2)CC1 | PIK3CD | binding, competition with immobilised ligand |  | Kd | 0.0049 µM |
| O=S(=O)(c1ccc(F)cc1)N1CCN(c2ccc(C(F)(F)F)c(NCc3ccncc3)c2)CC1 | Kir1 channel protein | ion flux, inhibitor |  | IC50 | 4 to 9 µM |
| CCN(CC)c1ccc(C2Nc3ccc(C(=O)c4ccccc4)cc3NC3=C2C(=O)CC(C)(C)C3)cc1 (stereo not drawn) | HTR5A | cell-free assay, radioligand |  | Ki | 7.96 µM |
| N#Cc1ccc(N2CCN(S(=O)(=O)c3ccc(F)cc3)CC2)cc1NCc1ccncc1 | Kir1 channel protein | ion flux, inhibitor |  | IC50 | 0.361 µM |
| CS(=O)(=O)C1(CNCc2ccc(Br)c3cccnc23)CC1 | HTR5A | ligand displacement, radioligand |  | Ki | 0.178 µM |
| Cc1ncsc1-c1ccc(CNC(=O)[C@@H]2C[C@@H](O)CN2C(=O)[C@@H](NC(=O)CCCCCCCCCC(=O)N2CCN(CC[C@H](NC(=O)C3(N)CCN(c4ncnc5[nH]ccc45)CC3)c3ccc(Cl)cc3)CC2)C(C)(C)C)cc1 | RAC-beta serine/threonine-protein kinase (AKT2, Homo sapiens, UniProt P31751) | binding, competition with immobilised ligand |  | Kd | 0.36 µM |
| CCS(=O)(=O)N1CCN(c2ccc([N+](=O)[O-])c(NCc3cccnc3)c2)CC1 | Kir1 channel protein | ion flux, inhibitor |  | IC50 | 21 µM |
| COc1ccc(F)cc1C(=O)NCc1ccc(-c2nn([C@@H](C)C(F)(F)F)c(N)c2C(N)=O)cc1 | Tyrosine-protein kinase BTK (BTK, Homo sapiens, UniProt Q06187, C481S) | phosphorylation in cells, inhibitor |  | IC50 | 0.0081 µM |
| Clc1ccc(CNC[C@H]2CCn3ccnc3C2)c2ncccc12 | HTR5A | ligand displacement, radioligand |  | Ki | 3.24 µM |
| CC(=O)N[C@@H](Cc1ccccc1)C(=O)N1CCC[C@H]1C(=O)N1CCC[C@H]1C(=O)N1CCC[C@H]1C(=O)N1CCC[C@H]1C(=O)O | Vasodilator-stimulated phosphoprotein (VASP, Homo sapiens, UniProt P50552) | binding, fluorescence |  | Kd | 800 µM |
| CN1CCN(c2ccc(Nc3ncc4cc(C#N)c(=O)n(C5CCCC5)c4n3)cc2)CC1 | Ribosomal protein S6 kinase alpha-5 (RPS6KA5, Homo sapiens, UniProt O75582) | enzyme activity, inhibitor |  | IC50 | 9.21 µM |
| CC(=O)CC(=O)SCCNC(=O)CCNC(=O)[C@H](O)C(C)(C)COP(=O)(O)OP(=O)(O)OC[C@H]1O[C@@H](n2cnc3c(N)ncnc32)[C@H](O)[C@@H]1OP(=O)(O)O | IVD (Homo sapiens, UniProt P26440) | binding, absorbance |  | Kd | ~18 µM |
| O=C1c2ccccc2CCN1CCCCN1CCN(c2ccccn2)CC1 | DRD4 | ligand displacement, radioligand |  | Ki | 0.0145 µM |
| C=CC(=O)Nc1cc(Nc2nccc(Nc3cc(Cl)c(F)cc3C(C)(C)O)n2)c(OC)cc1N1CC[C@@H](N(C)C)C1 | Receptor tyrosine-protein kinase erbB-4 (ERBB4, Homo sapiens, UniProt Q15303) | enzyme activity, inhibitor | with preincubation | IC50 | 0.704 µM |
| CCC(=O)N1CCC(C(=O)NCC(=O)N2CCN(c3nc(-c4cnc(N)nc4C(F)F)nc(N4CCOCC4)n3)CC2)CC1 | PIK3CD | binding, competition with immobilised ligand |  | Kd | 0.0016 µM |
| CC1=C(O)C(=O)OC1C (stereo not drawn) | OR8D1 (Homo sapiens, UniProt Q8WZ84, del306-308) | cAMP, agonist, luciferase |  | EC50 | 4.5 µM |
| CS(=O)(=O)N1CCN(c2ccc([N+](=O)[O-])c(NCc3cccnc3)c2)CC1 | Kir1 channel protein | ion flux, inhibitor |  | IC50 | 44 µM |
| O=C1c2ccccc2CCN1CCCCN1CCN(c2cccc(Cl)c2Cl)CC1 | HTR5A | ligand displacement, radioligand |  | Ki | 0.773 µM |
| CCn1c(-c2nc3cc(C(=O)N4CCC[C@@H](N)C4)cc(OC)c3n2C)cc2cccnc21 | Nuclear receptor subfamily 1 group I member 2 (NR1I2, Homo sapiens, UniProt O75469) | reporter gene, agonist, luciferase |  | EC50 | > 50.1 µM |
